Laboratory results as given in ChEMBL document CHEMBL4480464, “Bioactive Dimeric Acylphloroglucinols from the Mexican Fern Elaphoglossum paleaceum” (J Nat Prod, 2019).
Active and inactive are the calls of the source. No cut-off for these calls is given here.

Key:
[1] = Selectivity index, ratio of IC50 for human HSF30 cells to IC50 for human MCF7 cells; type: toxicity; conditions: HSF30 cells and MCF7 cells, read-out: Ratio IC50
How it was run: (§1)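 SI calculated as IC50 in HFS-30 fibroblasts divided by IC50 in each cancer line, all from the 72 h sulforhodamine B assay.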

[2] = system: PC-3; experiment: Cytotoxicity against human PC3 cells measured after 72 hrs by sulforhodamine B assay; type: functional, cell-based; conditions: PC-3, 72 h
How it was run: (§2)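 Sulforhodamine B assay on human cancer lines in RPMI-1640 with 10% FBS, 104 cells/mL, 37 °C, 5% CO2. Treated in triplicate at about 70% confluence with 0.16–20 μg/mL sample in DMSO for 72 h. IC50 taken as concentration giving 50% of control growth, from a log10 concentration versus % viable cells plot.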

[3] = system: SiHa; experiment: Cytotoxicity against human SiHa cells measured after 72 hrs by sulforhodamine B assay; type: functional, cell-based; how it was run: as §2
[4] = Cytotoxicity against human HSF30 cells measured after 72 hrs by sulforhodamine B assay; type: cell-based
How it was run: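 HFS-30 normal human skin fibroblasts grown in DMEM with 10% FBS at 37 °C, 5% CO2. Treated in triplicate at about 70% confluence with 0.16–20 μg/mL sample in DMSO for 72 h. Sulforhodamine B read-out. IC50 is concentration giving 50% of control growth.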

[5] = Cytotoxicity against human HF6 cells measured after 72 hrs by sulforhodamine B assay; type: functional, cell-based; how it was run: as §2
[6] = system: MCF7; experiment: Cytotoxicity against human MCF7 cells measured after 72 hrs by sulforhodamine B assay; type: functional, cell-based; conditions: MCF7, 72 h; how it was run: as §2
[7] = Selectivity index, ratio of IC50 for human HSF30 cells to IC50 for human HF6 cells; how it was run: as §1
[8] = Selectivity index, ratio of IC50 for human HSF30 cells to IC50 for human SiHa cells; type: toxicity; conditions: HSF30 cells and SiHa cells, read-out: Ratio IC50; how it was run: as §1
[9] = Selectivity index, ratio of IC50 for human HSF30 cells to IC50 for human PC3 cells; type: toxicity; conditions: HSF30 cells and PC3 cells, read-out: Ratio IC50; how it was run: as §1
[10] = molecular target: T1, Amine oxidase [flavin-containing] B (Rattus norvegicus, UniProt P19643); experiment: Inhibition of Wistar rat brain MAOB using kynuramine as substrate preincubated for 15 mins followed by substrate addition and measured after 15 mins by fluorescence assay
T1 sequence (P19643 whole entry): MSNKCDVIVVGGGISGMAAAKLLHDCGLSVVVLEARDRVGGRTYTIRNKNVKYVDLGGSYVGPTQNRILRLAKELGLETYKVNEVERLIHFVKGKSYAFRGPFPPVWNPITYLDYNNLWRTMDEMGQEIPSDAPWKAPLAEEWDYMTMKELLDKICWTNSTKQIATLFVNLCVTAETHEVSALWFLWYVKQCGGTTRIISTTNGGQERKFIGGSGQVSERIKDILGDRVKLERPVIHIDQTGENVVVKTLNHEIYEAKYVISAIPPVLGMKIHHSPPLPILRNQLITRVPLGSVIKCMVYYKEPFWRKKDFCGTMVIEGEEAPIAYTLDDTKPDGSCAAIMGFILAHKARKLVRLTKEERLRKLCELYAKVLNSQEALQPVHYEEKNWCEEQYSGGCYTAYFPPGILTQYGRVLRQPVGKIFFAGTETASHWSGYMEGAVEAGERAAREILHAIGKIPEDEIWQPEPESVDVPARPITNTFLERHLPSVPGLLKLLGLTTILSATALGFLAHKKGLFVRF
How it was run: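 Enzyme: unpurified mitochondrial homogenate from brains (cerebellum removed) of adult male Wistar rats (180−220 g), adjusted to 2500 μg/mL protein in PBS pH 7.4. Samples dissolved in 10% DMSO, tested over 0.1−100 μg/mL. Kynuramine 1 mM substrate; pargyline 10 μM as MAO-B-selective reference. Both incubations at 37 °C; stopped with 2 M NaOH. 4-Hydroxyquinoline read at ex 315/em 380 nm. Triplicate; IC50 as mean ± standard error.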

[11] = system: RAW264.7; experiment: Antiinflammatory activity in mouse RAW264.7 cells assessed as inhibition of LPS-induced nitric oxide production at 41 uM after 24 hrs by Griess assay; type: functional, cell-based
How it was run: (§3)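 Murine RAW264.7 macrophages in DMEM-F12 with 10% heat-inactivated FBS, no antibiotics, 37 °C, 5% CO2. Cells (2 × 10^5 cells/mL) preincubated 1 h, then compound added in Tween 80 vehicle, then stimulated with LPS 1 μg/mL for 24 h. Nitrite in medium measured by Griess reagent, absorbance 540 nm, quantified against NaNO2 standard curve. Triplicate, mean ± SEM.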

[12] = molecular target: T2, Amine oxidase [flavin-containing] A (Rattus norvegicus, UniProt P21396); experiment: Inhibition of Wistar rat brain MAOA using kynuramine as substrate preincubated for 15 mins followed by substrate addition and measured after 15 mins by fluorescence assay
T2 sequence (P21396 whole entry): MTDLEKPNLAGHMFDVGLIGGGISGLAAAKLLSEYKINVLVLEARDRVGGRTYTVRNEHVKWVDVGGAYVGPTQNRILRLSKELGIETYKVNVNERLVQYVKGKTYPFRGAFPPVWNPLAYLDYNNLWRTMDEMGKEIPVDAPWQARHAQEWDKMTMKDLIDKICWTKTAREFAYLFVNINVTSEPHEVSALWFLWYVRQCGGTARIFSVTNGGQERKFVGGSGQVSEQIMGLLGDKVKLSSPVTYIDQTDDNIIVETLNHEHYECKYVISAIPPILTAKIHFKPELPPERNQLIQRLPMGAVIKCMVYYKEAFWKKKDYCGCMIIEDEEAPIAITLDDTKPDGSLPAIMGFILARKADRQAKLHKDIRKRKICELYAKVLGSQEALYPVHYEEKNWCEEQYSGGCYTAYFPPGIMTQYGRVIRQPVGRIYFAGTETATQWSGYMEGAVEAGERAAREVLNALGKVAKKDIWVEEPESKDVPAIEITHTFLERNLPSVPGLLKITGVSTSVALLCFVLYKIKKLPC
How it was run: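 Unpurified mitochondrial homogenate from brains of male Wistar rats (180–220 g), adjusted to 2500 μg/mL protein in PBS pH 7.4. Sample from 10% DMSO stock, tested over 0.1–100 μg/mL. Enzyme and sample preincubated 15 min at 37 °C, kynuramine (1 mM) added, incubated 15 min at 37 °C, stopped with 2 M NaOH. Triplicate.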

[13] = system: RAW264.7; experiment: Cytotoxicity against LPS-induced mouse RAW264.7 cells assessed as cell killing at 123 to 164 uM measured after 24 hrs by resazurin dye based fluorescence assay; conditions: raw264.7, 24 h
How it was run: (§4)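 After the 24 h LPS (1 μg/mL) plus compound exposure and nitrite sampling, RAW264.7 wells given fresh DMEM-F12 with 10% heat-inactivated FBS plus resazurin (2 mM stock). Incubated a further 10 h at 37 °C, 5% CO2. Viability read as resorufin fluorescence. Vehicle Tween 80. Three independent experiments, mean ± SD.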

[14] = species: Rattus norvegicus; experiment: Selectivity index, ratio of IC50 for Wistar rat brain MAOB to Wistar rat brain MAOA
[15] = Cytotoxicity against LPS-induced mouse RAW264.7 cells assessed as cell viability at 82 uM measured after 24 hrs by resazurin dye based fluorescence assay; conditions: LPS-induced RAW264.7 cells, read-out: Activity; how it was run: as §4
[16] = system: RAW264.7; experiment: Cytotoxicity against LPS-induced mouse RAW264.7 cells assessed as effect on cell viability at 41 uM measured after 24 hrs by resazurin dye based fluorescence assay; conditions: raw264.7, 24 h; how it was run: as §4
[17] = system: RAW264.7; experiment: Cytotoxicity against LPS-induced mouse RAW264.7 cells assessed as cell killing at 92 to 185 uM measured after 24 hrs by resazurin dye based fluorescence assay; conditions: raw264.7, 24 h; how it was run: as §4
[18] = system: RAW264.7; experiment: Cytotoxicity against LPS-induced mouse RAW264.7 cells assessed as effect on cell viability at 46 uM measured after 24 hrs by resazurin dye based fluorescence assay; conditions: raw264.7, 24 h; how it was run: as §4
[19] = system: RAW264.7; experiment: Antiinflammatory activity in mouse RAW264.7 cells assessed as inhibition of LPS-induced nitric oxide production at 46 uM after 24 hrs by Griess assay; type: functional, cell-based; how it was run: as §3

Row | SMILES | selectivity ratio [1] | IC50 [2] | IC50 [3] | IC50 [4] | IC50 [5] | IC50 [6] | Ratio IC50 [7] | selectivity ratio [8] | selectivity ratio [9] | IC50 [10] | inhibition [11] | IC50 [12] | Activity [13] | Ratio IC50 [14] | viability at 24 h, 82 µM [15] | Activity [16] | Activity [17] | Activity [18] | inhibition [19]
1 | COc1cc([C@@H]2c3cc4c(cc3[C@H](O)[C@H]3COC(=O)[C@H]23)OCO4)cc(OC)c1OC [PODOFILOX] | 0.45 | 200 nM | 100 nM | 2 nM | 1000 nM | 5 nM | 0.002 | 0.02 | 0.11 |  |  |  |  |  |  |  |  |  | 
2 | C#CCN(C)Cc1ccccc1 [PARGYLINE] |  |  |  |  |  |  |  |  |  | 220 nM |  |  |  |  |  |  |  |  | 
3 | CCCC(=O)c1c(O)c(CC2=C(O)[C@](C)(C/C=C(\C)CCC=C(C)C)C(O)=C(C(C)=O)C2=O)c(O)c(CC=C(C)C)c1OC | 0.0025 | 2900 nM | 5600 nM | 80 nM | 6400 nM | > 10000 nM | 0.013 | 0.015 | 0.029 | 4400 nM | Active | 1300 nM | 100% | 3.5 | 50% | Non-Toxic |  |  | 
4 | CC(=O)O[C@H]1C(=O)[C@@]2(C)[C@H]([C@H](OC(=O)c3ccccc3)[C@]3(O)C[C@H](OC(=O)[C@H](O)[C@@H](NC(=O)c4ccccc4)c4ccccc4)C(C)=C1C3(C)C)[C@]1(OC(C)=O)CO[C@@H]1C[C@@H]2O [PACLITAXEL] |  | 150 nM | 1400 nM | 2 nM | 1600 nM | 50 nM | 0.001 |  |  |  |  |  |  |  |  |  |  |  | 
5 | CCCC(=O)c1c(OC)cc(O)c(CC2=C(O)[C@](C)(C/C=C(\C)CCC=C(C)C)C(O)=C(C(C)=O)C2=O)c1O | 0.0002 | 1700 nM | 6000 nM | 9 nM | > 10000 nM | > 10000 nM | 0.0005 | 0.002 | 0.005 | 4700 nM |  | 31000 nM |  | 0.1 |  |  | 100% | Non-Toxic | Active
